Data published in ChEMBL document CHEMBL5357047, “The development of thymol-isatin hybrids as broad-spectrum antibacterial agents with potent anti-MRSA activity” (RSC Med Chem, 2024).
Converted amounts (≈) assume the structure as drawn. The source made the active and inactive calls. The calls are words filed in the database; no cut-off is given here.

Columns and labels:
Escherichia coli [1] = experiment: Antibacterial activity against clinically isolated Escherichia coli RBRJ005 assessed as inhibition of bacterial growth at 50 uM measured after 48 hrs by agar well diffusion method; format: functional; conditions: read-out: IZ
Enterobacter cloacae = experiment: Antibacterial activity against clinically isolated Enterobacter cloacae RBRJ017 assessed as inhibition of bacterial growth at 50 uM measured after 48 hrs by agar well diffusion method; format: functional; conditions: read-out: IZ
Staphylococcus aureus [2] = experiment: Antibacterial activity against clinically isolated Staphylococcus aureus RBRJ010 assessed as inhibition of bacterial growth measured after 48 hrs by broth microdilution method; format: functional
Escherichia coli [3] = experiment: Antibacterial activity against Escherichia coli MTCC 119 assessed as inhibition of bacterial growth at 50 uM measured after 48 hrs by agar well diffusion method; format: functional; conditions: read-out: IZ
Staphylococcus aureus [4] = experiment: Bactericidal activity against clinically isolated Methicillin-resistant Staphylococcus aureus assessed as inhibition of bacterial growth measured after 48 hrs by agar plate method; format: functional
[5] = system: Staphylococcus epidermidis; experiment: Antibacterial activity against Staphylococcus epidermidis MTCC 435 assessed as inhibition of bacterial growth at 50 uM measured after 48 hrs by agar well diffusion method; format: functional; conditions: read-out: IZ
Escherichia coli [6] = experiment: Antibacterial activity against clinically isolated Escherichia coli RBRJ013 assessed as inhibition of bacterial growth at 50 uM measured after 48 hrs by agar well diffusion method; format: functional; conditions: read-out: IZ
[7] = system: Staphylococcus epidermidis; experiment: Antibacterial activity against Staphylococcus epidermidis MTCC 435 assessed as inhibition of bacterial growth measured after 48 hrs by broth microdilution method; format: functional
Staphylococcus aureus [8] = experiment: Antibacterial activity against Methicillin-resistant Staphylococcus aureus ATCC 33591 assessed as inhibition of bacterial growth at 50 uM measured after 48 hrs by agar well diffusion method; format: functional; conditions: read-out: IZ
Outline: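 Agar well diffusion on Mueller Hinton agar seeded with bacteria at 0.5 McFarland. […] Incubated 48 h at 37 °C aerobically; zone of inhibition diameter (mm) measured. Triplicate.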

Klebsiella pneumoniae [9] = experiment: Antibacterial activity against clinically isolated Klebsiella pneumoniae RBRJ019 assessed as inhibition of bacterial growth at 50 uM measured after 48 hrs by agar well diffusion method; format: functional; conditions: read-out: IZ
[10] = Cytotoxicity against mouse L929 cells assessed as reduction in cell viability measured after 72 hrs by MTT assay; format: toxicity, cell-based
Outline: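 L929 cells (ATCC) grown in DMEM with 10% FBS and penicillin/streptomycin at 37 °C, 5% CO2; seeded at 5 × 10^3 cells per well and exposed to serial dilutions for 72 h, paclitaxel as positive control. MTT (5 mg mL−1), formazan dissolved in DMSO, absorbance at 490 nm; viability relative to control after blank subtraction; IC50 in μM.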

Acinetobacter baumannii = experiment: Antibacterial activity against clinically isolated Acinetobacter baumannii RBRJ027 assessed as inhibition of bacterial growth at 50 uM measured after 48 hrs by agar well diffusion method; format: functional; conditions: read-out: IZ
Enterococcus faecalis [11] = experiment: Antibacterial activity against clinically isolated Enterococcus faecalis RBRJ015 assessed as inhibition of bacterial growth at 50 uM measured after 48 hrs by agar well diffusion method; format: functional; conditions: read-out: IZ
Staphylococcus aureus [12] = experiment: Antibacterial activity against Staphylococcus aureus MTCC 740 assessed as inhibition of bacterial growth at 50 uM measured after 48 hrs by agar well diffusion method; format: functional; conditions: read-out: IZ
Staphylococcus aureus [13] = experiment: Antibacterial activity against clinically isolated Staphylococcus aureus RBRJ010 assessed as inhibition of bacterial growth at 50 uM measured after 48 hrs by agar well diffusion method; format: functional; conditions: read-out: IZ
Staphylococcus aureus [14] = experiment: Antibacterial activity against Methicillin-resistant Staphylococcus aureus ATCC 33591 assessed as inhibition of bacterial growth measured after 48 hrs by broth microdilution method; format: functional
Enterococcus faecalis [15] = experiment: Antibacterial activity against Enterococcus faecalis MTCC 439 assessed as inhibition of bacterial growth at 50 uM measured after 48 hrs by agar well diffusion method; format: functional; conditions: read-out: IZ
Staphylococcus aureus [16] = experiment: Antibacterial activity against clinically isolated Methicillin-resistant Staphylococcus aureus assessed as inhibition of bacterial growth at 50 uM measured after 48 hrs by agar well diffusion method; format: functional; conditions: read-out: IZ
Staphylococcus aureus [17] = experiment: Antibacterial activity against Staphylococcus aureus MTCC 740 assessed as inhibition of bacterial growth measured after 48 hrs by broth microdilution method; format: functional
Staphylococcus aureus [18] = experiment: Antibacterial activity against clinically isolated Methicillin-resistant Staphylococcus aureus assessed as inhibition of bacterial growth measured after 48 hrs by broth microdilution method; format: functional
Staphylococcus aureus [19] = experiment: Bactericidal activity against clinically isolated Staphylococcus aureus RBRJ010 assessed as inhibition of bacterial growth measured after 48 hrs by agar plate method; format: functional
Outline: (§1)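 MBC: 10 μL from wells showing no INT colour change after broth microdilution subcultured on drug-free Mueller Hinton agar, 48 h at 37 °C aerobically; lowest concentration with no visible growth taken as MBC (μM). Triplicate.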

[20] = Selectivity index, ratio of IC50 for cytotoxicity against mouse L929 cells to MIC for antibacterial activity against clinically isolated Methicillin-resistant Staphylococcus aureus; format: toxicity, cell-based; conditions: read-out: Selectivity Index
Pseudomonas aeruginosa = experiment: Antibacterial activity against Pseudomonas aeruginosa MTCC 424 assessed as inhibition of bacterial growth at 50 uM measured after 48 hrs by agar well diffusion method; format: functional; conditions: read-out: IZ
Staphylococcus aureus [21] = experiment: Bactericidal activity against Staphylococcus aureus MTCC 740 assessed as inhibition of bacterial growth measured after 48 hrs by agar plate method; format: functional
Outline: (§2)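 MBC: aliquots from microdilution wells without colour change subcultured on drug-free Mueller Hinton agar, 48 h at 37 °C aerobically. MBC is the lowest concentration with no visible growth. Triplicate.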

[22] = system: Staphylococcus epidermidis; experiment: Bactericidal activity against Staphylococcus epidermidis MTCC 435 assessed as inhibition of bacterial growth measured after 48 hrs by agar plate method; format: functional; outline: as §1
Klebsiella pneumoniae [23] = experiment: Antibacterial activity against Klebsiella pneumoniae MTCC 109 assessed as inhibition of bacterial growth at 50 uM measured after 48 hrs by agar well diffusion method; format: functional; conditions: read-out: IZ
Staphylococcus aureus [24] = experiment: Bactericidal activity against Methicillin-resistant Staphylococcus aureus ATCC 33591 assessed as inhibition of bacterial growth measured after 48 hrs by agar plate method; format: functional; outline: as §2
Klebsiella pneumoniae [25] = experiment: Antibacterial activity against clinically isolated Klebsiella pneumoniae RBRJ024 assessed as inhibition of bacterial growth at 50 uM measured after 48 hrs by agar well diffusion method; format: functional; conditions: read-out: IZ
Klebsiella pneumoniae [26] = conditions: RBRJ019, dose 50.0 µM, time 48.0 hrs
Klebsiella pneumoniae [27] = conditions: RBRJ024, dose 50.0 µM, time 48.0 hrs

Compound `Cc1ccc(C(C)C)c(OCc2cn(CCCN3C(=O)C(=O)c4cc(C)ccc43)nn2)c1` has a zone of inhibition at 50 µM (Escherichia coli [1]) of 18.2 mm, a zone of inhibition at 50 µM (Enterobacter cloacae) of 15.4 mm and an MIC (Staphylococcus aureus [2]) of 7.8 µM (≈ 3.37 µg/mL). For the same compound, the zone of inhibition at 50 µM (Escherichia coli [3]) was 16.5 mm, the MBC (Staphylococcus aureus [4]) was 7.8 µM (≈ 3.37 µg/mL) and the zone of inhibition at 50 µM [5] was 22.2 mm. It also gave a zone of inhibition at 50 µM (Escherichia coli [6]) of 17.6 mm, an MIC [7] of 15.6 µM (≈ 6.75 µg/mL) and a zone of inhibition at 50 µM (Staphylococcus aureus [8]) of 24.1 mm. The zone of inhibition at 50 µM (Klebsiella pneumoniae [9]) was 18.5 mm, the IC50 at 72 h [10] was 125 µM and the zone of inhibition at 50 µM (Acinetobacter baumannii) was 13.1 mm. For the same compound, the zone of inhibition at 50 µM (Enterococcus faecalis [11]) was 13.4 mm, the zone of inhibition at 50 µM (Staphylococcus aureus [12]) was 26.1 mm and the zone of inhibition at 50 µM (Staphylococcus aureus [13]) was 24.6 mm. For the same compound, the MIC (Staphylococcus aureus [14]) was 3.9 µM (≈ 1.69 µg/mL), the zone of inhibition at 50 µM (Enterococcus faecalis [15]) was 13.3 mm and the zone of inhibition at 50 µM (Staphylococcus aureus [16]) was 26.7 mm. It also gave an MIC (Staphylococcus aureus [17]) of 3.9 µM (≈ 1.69 µg/mL), an MIC (Staphylococcus aureus [18]) of 3.9 µM (≈ 1.69 µg/mL) and an MBC (Staphylococcus aureus [19]) of 15.6 µM (≈ 6.75 µg/mL). For the same compound, the selectivity ratio [20] was 32, the zone of inhibition at 50 µM (Pseudomonas aeruginosa) was 19.5 mm and the MBC (Staphylococcus aureus [21]) was 7.8 µM (≈ 3.37 µg/mL). For the same compound, the MBC [22] was 31.2 µM (≈ 13.5 µg/mL), the zone of inhibition at 50 µM (Klebsiella pneumoniae [23]) was 19.2 mm and the MBC (Staphylococcus aureus [24]) was 7.8 µM (≈ 3.37 µg/mL). The zone of inhibition at 50 µM (Klebsiella pneumoniae [25]) was 17.2 mm.
With `O=C(O)c1cn(C2CC2)c2cc(N3CCNCC3)c(F)cc2c1=O` [CIPROFLOXACIN] the IZ (Klebsiella pneumoniae [26]) was “inactive”, the zone of inhibition at 50 µM (Escherichia coli [3]) was 11.2 mm and the zone of inhibition at 50 µM [5] was 17.4 mm. For the same compound, the zone of inhibition at 50 µM (Staphylococcus aureus [8]) was 24.5 mm, the MIC (Staphylococcus aureus [14]) was 1.9 µM (≈ 0.63 µg/mL) and the zone of inhibition at 50 µM (Enterococcus faecalis [15]) was 15.9 mm. The IZ (Klebsiella pneumoniae [27]) was “inactive”, the zone of inhibition at 50 µM (Pseudomonas aeruginosa) was 24.2 mm and the zone of inhibition at 50 µM (Klebsiella pneumoniae [23]) was 14.5 mm. It also gave an MBC (Staphylococcus aureus [24]) of 3.9 µM (≈ 1.29 µg/mL).
